The RNAGym collection of RNA variant scans (doi:10.1126/science.aae0568)
This sample holds only a part of the variants without activity.

B1: tRNA (parent)
chain: GUUCCGUUGGCGUAAUGGUAACGCGUCUCCCUCCUAAGGAGAAGACUGCGGGUUCGAGUCCCGUACGGAACG

Variants of: B1
Test: yeast fitness relative to wild type (ratio to wild type); higher = fitter; tRNA-Arg(CCU), competitive growth, 37 C, YPD
Summary of the method: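 Amplicons of the tRNA-Arg(CCU) gene were sequenced, 100-nucleotide paired-end, from the start population and from each end population of a pooled yeast competition. The competition, in six parallel replicates, lasted 24 hours in YPD at 37°C. Fitness relative to wild type was calculated from changes in genotype frequencies. Genotypes had to have ≥ 100 starting reads, and estimates < 0.5 were set to 0.5.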

U16A C22U U26C U54G A65G C66A and U16C C33U A36C A45C U64G cannot be ordered by yeast fitness: at most 0.5 for the first, at most 0.5 for the second.

Going from A15U G38A C46G G56C to U16A C61A C66U A69C, the yeast fitness rises from at most 0.5 to 0.697.

Going from A15U G18C G41A A69C A70G to U16C C24U, the yeast fitness rises from at most 0.5 to 0.882.

Compared with U16C C24A, U16C C22U A70U is lower in yeast fitness: 0.668 for the first, 0.572 for the second.

First: U16C A45G
Second: A15U U47A A57U
The yeast fitness of the first is higher: 0.919 for the first, 0.719 for the second.

U16C A36U A65U and U16C C22U A65U cannot be ordered by yeast fitness: at most 0.5 for the first, at most 0.5 for the second.

First: U16A U19C C61A A65U
Second: U16A C24U C29A
The yeast fitness of the first is higher: 0.6 for the first, 0.57 for the second.

First: U16A U32C A37U C49A C60U G68C
Second: U16A C24U C34A A65G
The yeast fitness of the first is lower: at most 0.5 for the first, 0.716 for the second.

Going from A15U C55U G56A C66G to U16A A40G, the yeast fitness rises from 0.59 to 0.913.

U16C C22U C24U C29U C49U C60U and U16A U32A A40C C62U cannot be ordered by yeast fitness: at most 0.5 for the first, at most 0.5 for the second.

U16A G56C A57U C60U and U16C C30U G41C cannot be ordered by yeast fitness: at most 0.5 for the first, at most 0.5 for the second.

First: A15U G52A
Second: A15U G52C
The yeast fitness of the first is higher: 0.606 for the first, at most 0.5 for the second.

First: U16C C30G
Second: U16C C30A
The yeast fitness of the first is lower: 0.708 for the first, 0.834 for the second.

U16A C24U C34A A65G G67A and U16A C34A A36C A37G G56C C66A cannot be ordered by yeast fitness: at most 0.5 for the first, at most 0.5 for the second.

Going from U16A G17A A20G C22G C61U G68C to U16C C31U C55U, the yeast fitness rises from 0.559 to 0.659.

First: U16A C33G C49A
Second: A15U G67A
The yeast fitness of the first is lower: 0.537 for the first, 0.654 for the second.

First: A15U G67C
Second: A15U G39A A57U C62G
The yeast fitness of the first is higher: 0.657 for the first, 0.502 for the second.

U16A C29G C30U A40U A70G and A15U U16A G18A C60U cannot be ordered by yeast fitness: at most 0.5 for the first, at most 0.5 for the second.

Going from U16A C22G C61U A65G to A15U G58C C66U, the yeast fitness rises from at most 0.5 to 0.631.

First: U16C A42C U53A
Second: U16A U54G
The yeast fitness of the first is lower: at most 0.5 for the first, 0.536 for the second.

First: U16A U54A
Second: U16A C34A U64C
The yeast fitness of the first is higher: 0.573 for the first, 0.513 for the second.

Going from U16C C22G U64C to U16A C34A A40U G44A, the yeast fitness falls from 0.625 to at most 0.5.

First: A15U U32G G44A G50A U54A
Second: A15U G17A C34G C46A
The yeast fitness of the first is lower: at most 0.5 for the first, 0.569 for the second.

U16C A21C G41C A43C and U16C C29G U53A cannot be ordered by yeast fitness: at most 0.5 for the first, at most 0.5 for the second.

First: U16C C34G
Second: U16C C34U
The yeast fitness of the first is lower: 0.609 for the first, 0.759 for the second.

Going from U16C C46U to A15U G17C A45U C49G A70U, the yeast fitness falls from 1.05 to 0.528.

Going from A15U U35A G50C A65C to U16C A21U, the yeast fitness rises from at most 0.5 to 0.756.

Going from A15U U54A to A15U G18A G58A, the yeast fitness falls from 0.53 to at most 0.5.

Compared with U16C C27A A45U C60G A65U, U16A A36U is higher in yeast fitness: 0.542 for the first, 0.552 for the second.

Going from U16C A36U G63A to A15U G56C G67U, the yeast fitness falls from 0.772 to at most 0.5.

U16C C31U C33U G63C and U16C A21C A37G C55A cannot be ordered by yeast fitness: at most 0.5 for the first, at most 0.5 for the second.

Compared with U16C C24G G44A C60U G67C, U16A C49U is higher in yeast fitness: at most 0.5 for the first, 0.946 for the second.

First: U16C C55A
Second: U16A C34G U47A G52C
The yeast fitness of the first is higher: 0.664 for the first, at most 0.5 for the second.

Going from A15U G38C G39A A43C C60G to U16A A21U C24A G52A, the yeast fitness falls from 0.569 to at most 0.5.

First: A15U U26A A37G U64A
Second: U16A A65G
The yeast fitness of the first is lower: at most 0.5 for the first, 0.933 for the second.

U16A C60A G67C and U16A C55G C61U cannot be ordered by yeast fitness: at most 0.5 for the first, at most 0.5 for the second.

First: A15U G38C G50C C60U
Second: U16A A69G
The yeast fitness of the first is lower: at most 0.5 for the first, 0.853 for the second.

First: U16A A69C
Second: U16A G23A C33A A65G
The yeast fitness of the first is higher: 0.969 for the first, at most 0.5 for the second.

U16C C24U C30U and A15U U16G C55A A57C U59C A65G cannot be ordered by yeast fitness: at most 0.5 for the first, at most 0.5 for the second.

Going from U16A C49U A69U to U16A G48A C62G A69U, the yeast fitness falls from 0.647 to 0.629.

First: U16C A21U C31G
Second: U16A C46G
The yeast fitness of the first is lower: 0.537 for the first, 0.951 for the second.

U16C A20U U32C showed a yeast fitness of 0.615.
